The record followed here is PubChem BioAssay.

In general, inhibition refers to the drop in the measured response relative to a control, in per cent.

A short description of assay [1]: inhibitors of TNFa-induced NFkB p65 translocation, primary screen, imaging, HUVEC, MLSMR starter and 10KST1 sets (AID 438;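 active = inhibition above 20% together with a positive visual image hit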;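 also: compound added about 3h40 before a 20 min TNFalpha stimulation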;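 as to inhibition: signal is the nuclear over cytoplasmic p65 intensity ratio per well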). The note with it: HUVEC TNFa-induced p65 nuclear translocation; cell count: measured here: nuclei count (cytotoxicity indicator), at 2.08 µM; inhibition: at 2 µM, stronger effect = higher value, 0% TNFa-plus-vehicle, 100% no-TNFa wells.
The nature of assay [2]: inhibitors of E-selectin induction by TNFa, primary screen, imaging, HUVEC, immunofluorescence, MLSMR starter and 10KST1 sets (AID 487;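 active = visually confirmed hit in the image check and inhibition above 20%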;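 as to inhibition: signal is fraction of cell area covered by stained E-selectin grains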;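 as to nuclei count: 100% = median nuclei count of all wells on the same plate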). As to conditions: HUVEC TNFalpha-induced E-selectin immunofluorescence imaging, at 2 µM; inhibition: stronger effect = higher value; nuclei count: measured here: cell number, toxicity.
A short description of assay [3]: DUSP6 inhibitors restoring Erk phosphorylation by chemical complementation, primary imaging in DUSP6-transfected HeLa (AID 609;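 active = compounds giving at least 50% inhibition in the cell-based MKP-3 phosphatase rescue imaging test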;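 as to inhibition: phospho-Erk level distribution per well compared with pooled transfected vehicle control wells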). The note with it: HeLa MKP-3 transfected, phospho-Erk imaging KS statistic, at 10 µM, cells stimulated with TPA for 15 min.
The target in assay [4] is Dual specificity protein phosphatase 6 (Homo sapiens) (UniProt Q16828). Described as above. The note with it: HeLa MKP-3 transfected, phospho-Erk imaging KS statistic; at 10 µM; stronger effect = higher value; cells stimulated with TPA for 15 min.
For assay [5], the target named is Voltage-gated potassium channel subunit beta-2 (Rattus norvegicus) (UniProt P62483). Nature of the assay: KvBeta enzyme negative modulators, primary screen, biochemical, NADPH fluorescence (AID 622;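 active = fluorescence slope higher than the sample average by over 3 SD, cut at about -0.22 in these data, passing the limit was not always enough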;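 also: slope of raw intensity against log time taken from 70 to 1610 s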). As to conditions: recombinant KvBeta, 4-cyanobenzaldehyde reduction, at 10 µM, stronger effect = higher value.
The target is the same in assay [6]. Nature of the assay: KvBeta positive modulators, primary screen, biochemical, NADPH fluorescence (AID 623;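 active = NADPH fluorescence slope more negative than the mean of all samples by about 3 SD, 99.7% confidence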;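 also: fluorescence intensity change per second fitted from 20 to 320 s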). The note with it: Recombinant KvBeta, NADPH fluorescence decrease slope, 10 min; at 10 µM; stronger effect = lower value.
Assay [7] concerns the target Muscarinic acetylcholine receptor M4 (Homo sapiens) (UniProt P08173). Nature of the assay: compounds altering M4/GIRK thallium flux, either direction, primary screen, M4 allosteric agonist project, cell-based, HEK293 M4/GIRK, BTC-AM (AID 625;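 active = fluorescence slope after compound addition differing from the mean of all tested samples at 99.7% confidence, mostly higher but some lower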;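 also: thallium influx through GIRK channels coupled to M4 in HEK293 cells with BTC-AM dye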). The note with it: at 10 µM, actives lie on both sides. In a few lines: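 Material: HEK293 cells with M4 receptor and GIRK channels; Times: cells overnight at 37 °C, BTC-AM loading 1 h, reads 2 min total; Technique: kinetic BTC-AM fluorescence sampled at 1 Hz, 10 s pre-addition baseline; Read-out basis: slope over 15–24 s of trace normalized to starting intensity; Controls: carbachol positive, DMSO negative.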

Assay [8] is described as follows: inhibitors of larval lipid processing in zebrafish, primary screen, whole organism, PED6 fluorescence, gall bladder and intestine (AID 686;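 active = a full or partial loss of lipid-probe fluorescence in the fish gall bladder, intestine or both, judged by eye; inactive = no fluorescence loss, or compound toxic to the fish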;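 also: larvae 5 to 7 days old with five fish per well; signal comes from phospholipase A2 cleavage of quenched PED6 carried via bile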). As to conditions: Zebrafish larvae PED6 lipid processing, fluorescence scoring; screened at 20 µM (by protocol). The essentials:
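Incubation: overnight exposure of larvae to compound plus PED6 / Test system: live zebrafish larvae aged 5-7 days, whole organism / Amount: 5 larvae per well / Read-out basis: visual per-well fluorescence inhibition score / Signal: visual fluorescence microscopy scoring of gall bladder, gut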

A short description of assay [9]: inhibitors of Chlamydomonas gravitaxis, primary screen, whole organism, Chlamydomonas reinhardtii, WT vs cilia-less mutant, absorbance, 96-well (AID 463189).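 Also: 0% = wild type cc124 cells in DMSO and 100% = ciliumless bld1 mutant cells.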 The note with it: OD600 absorbance, 2 days, at 10 µM, stronger effect = higher value.
[10] abbreviates: measured here: cell density z-score.
[11] abbreviates: measured here: nuclear c-Myc green intensity z-score.
Setting [12] is: measured here: nuclear pErk red intensity z-score, stronger effect = higher value.

Activity calls are given as the source filed them.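 The calls were made as follows, unless noted: active = inhibition at or above 50% relative to wild type and mutant plate controls; inactive = inhibition below 50%.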

Chain of Muscarinic acetylcholine receptor M4 (Homo sapiens) (P08173 whole entry, looked up): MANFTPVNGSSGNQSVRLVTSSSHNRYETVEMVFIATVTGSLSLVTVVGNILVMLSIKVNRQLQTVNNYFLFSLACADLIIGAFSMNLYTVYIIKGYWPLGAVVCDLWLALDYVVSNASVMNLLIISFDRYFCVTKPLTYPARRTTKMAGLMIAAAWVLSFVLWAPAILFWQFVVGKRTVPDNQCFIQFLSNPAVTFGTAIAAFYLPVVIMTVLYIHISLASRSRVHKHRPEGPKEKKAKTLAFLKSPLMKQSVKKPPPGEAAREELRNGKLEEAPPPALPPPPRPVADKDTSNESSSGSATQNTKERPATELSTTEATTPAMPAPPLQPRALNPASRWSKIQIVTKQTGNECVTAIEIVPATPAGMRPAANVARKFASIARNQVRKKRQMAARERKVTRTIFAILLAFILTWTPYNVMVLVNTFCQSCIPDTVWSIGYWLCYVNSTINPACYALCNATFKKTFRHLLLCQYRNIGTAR
Chain of Dual specificity protein phosphatase 6 (Homo sapiens) (Q16828 whole entry, looked up): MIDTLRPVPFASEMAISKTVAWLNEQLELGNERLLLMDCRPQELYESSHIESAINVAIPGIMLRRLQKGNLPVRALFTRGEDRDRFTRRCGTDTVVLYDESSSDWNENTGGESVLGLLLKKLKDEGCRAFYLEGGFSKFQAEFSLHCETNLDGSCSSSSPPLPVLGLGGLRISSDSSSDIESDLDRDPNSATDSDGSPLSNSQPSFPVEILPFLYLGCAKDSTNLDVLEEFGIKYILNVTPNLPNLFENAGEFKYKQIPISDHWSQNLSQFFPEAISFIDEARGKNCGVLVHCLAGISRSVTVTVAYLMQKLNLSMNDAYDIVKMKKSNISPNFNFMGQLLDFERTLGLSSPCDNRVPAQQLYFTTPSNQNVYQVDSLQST
Chain of Voltage-gated potassium channel subunit beta-2 (Rattus norvegicus) (P62483 whole entry, looked up): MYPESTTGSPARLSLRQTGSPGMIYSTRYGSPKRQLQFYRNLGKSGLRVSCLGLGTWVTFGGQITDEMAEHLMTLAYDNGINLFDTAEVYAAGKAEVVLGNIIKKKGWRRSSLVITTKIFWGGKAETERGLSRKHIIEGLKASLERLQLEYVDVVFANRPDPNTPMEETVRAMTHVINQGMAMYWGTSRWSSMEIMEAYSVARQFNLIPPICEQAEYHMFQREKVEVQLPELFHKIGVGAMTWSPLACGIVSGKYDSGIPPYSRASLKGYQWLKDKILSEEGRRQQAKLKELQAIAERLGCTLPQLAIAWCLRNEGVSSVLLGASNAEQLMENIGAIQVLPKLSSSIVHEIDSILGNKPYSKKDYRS

As for `COC(=O)c1[nH]c(C)c(/C(O)=C2\C(=O)C(=O)N(CCN3CCOCC3)C2c2ccccc2OC)c1C` (centres undefined), in [1], the cell count was 610. Besides, the inhibition in assay [1] is -6% (inactive); in assay [2], -13.3% (inactive); in assay [4], -7.28% (inactive); in [9] it was 5.11% (inactive). Moreover, in assay [2], the nuclei count turned out to be 168%. The values for the z-score in assay [3] (setting [10]), in [3] (setting [11]) and in assay [3] (setting [12]) were -1.87, 0.251 and -0.629, respectively. Also, the values for the fluorescence slope in assay [5] and in [7] were -0.491 (inactive) and 0.00635 (inactive), respectively. The NADPH fluorescence slope in assay [6] was -0.000142 (inactive). In assay [8], the compound was called inactive.

As to `CN(C)c1cccc2c(S(=O)(=O)N3CCOCC3)cccc12`, the cell count in [1] is 607. The inhibition in [1] is -7.5% (inactive); in [2] it was -24.7% (inactive); in assay [4], -9.91% (inactive); in assay [9] it was -1.61% (inactive). This compound also showed a nuclei count in assay [2] of 157%. Besides, the z-score in assay [3] (setting [10]) was -2.51; in [3] (setting [11]) it was 1.31; in assay [3] (setting [12]), -0.367. The fluorescence slope in assay [5] is -0.275 (inactive); in assay [7] it was 0.00799 (inactive). Moreover, the NADPH fluorescence slope in assay [6] was -7.8e-05 (inactive). For the same compound, the outcome in assay [8] was inactive.

`CSc1nc2sc3c(c2c2nncn12)CCC3`: the cell count in assay [1] is 595. Besides, the inhibition is -9.4% (inactive) in assay [1], -93% (inactive) in assay [2], -13.3% (inactive) in assay [4] and 46.8% (inactive) in [9]. This compound also registered a nuclei count in [2] of 148%. For the same compound, the results for the z-score in [3] (setting [10]), in assay [3] (setting [11]) and in assay [3] (setting [12]) were -0.00236, -1.35 and -0.539, respectively. The fluorescence slope is -0.46 (inactive) in [5] and 0.00506 (inactive) in [7]. Besides, in [6], the NADPH fluorescence slope is -9.7e-05 (inactive). Also, the compound was classed as inactive in assay [8].

For the compound `c1ccc2c(c1)CCN(c1ncnc3c1[nH]c1ccccc13)C2`, in assay [1], the cell count was 585. For the same compound, the inhibition in assay [1] is -19.2% (inactive); in [2], -59.1% (inactive); in assay [4], -4.59% (inactive); in assay [9] it was 42.6% (inactive). Also, in assay [2], the nuclei count was determined as 172%. For the same compound, the z-score in assay [3] (setting [10]) is 0.335; in assay [3] (setting [11]), -1.2; in [3] (setting [12]) it was 1.56. Besides, the fluorescence slope in [5] was -0.388 (inactive); in assay [7], 0.00488 (inactive). In addition, the NADPH fluorescence slope in assay [6] is -1.5e-05 (inactive). For the same compound, the compound was called inactive in [8].

Take `CCN(CC)C(=O)C1CCN(c2ncnc3c2cnn3-c2ccc(C)cc2C)CC1`: in assay [1], the cell count was found to be 622. Also, the inhibition in [1] is -8.2% (inactive); in [2] it was -52.3% (inactive); in assay [4] it was 11.4% (inactive); in [9], 27.9% (inactive). For the same compound, the nuclei count in [2] was 178%. The figures for the z-score in assay [3] (setting [10]), in assay [3] (setting [11]) and in assay [3] (setting [12]) were 1.38, -1.28 and 0.399, respectively. In addition, the fluorescence slope was -0.416 (inactive) in [5] and 0.00727 (inactive) in [7]. Besides, the NADPH fluorescence slope in assay [6] was -4.9e-05 (inactive). Also, the compound was called inactive in [8].

For the compound `COc1cccc(C2C(C(=O)c3sc(C)nc3C)=C(O)C(=O)N2CCN2CCOCC2)c1OC` (centres undefined), in assay [1], the cell count was 403. Further, the inhibition in assay [1] is -3.3% (inactive); in assay [2], -65.8% (inactive); in assay [4] it was 18.2% (inactive); in [9], 4.67% (inactive). In assay [2], the nuclei count is 140%. The figures for the z-score in [3] (setting [10]), in [3] (setting [11]) and in [3] (setting [12]) were -0.517, 0.521 and 0.668, respectively. Further, the fluorescence slope is -0.47 (inactive) in assay [5] and 0.00521 (inactive) in [7]. Also, the NADPH fluorescence slope in [6] was -0.000114 (inactive). In assay [8], the result was inactive.

Turning to `CC1(C)C2CCC1(C)C(OC(=O)CC(=O)O)C2` (centres undefined), the cell count in assay [1] came to 566. Moreover, the inhibition is -2% (inactive) in assay [1], -63.5% (inactive) in assay [2], 1.98% (inactive) in assay [4] and 5.19% (inactive) in [9]. In assay [2], this compound showed a nuclei count of 143%. Moreover, the z-score in [3] (setting [10]) was 0.899; in assay [3] (setting [11]), -0.605; in assay [3] (setting [12]) it was 0.67. The fluorescence slope in [5] was -0.382 (inactive); in assay [7], 0.00679 (inactive). Besides, the NADPH fluorescence slope in [6] was -4.1e-05 (inactive). The result in assay [8] was inactive.

Consider `Cn1c(=O)c2c(nc(Oc3ccc4c(c3)OCO4)n2Cc2ccc(Br)cc2)n(C)c1=O`, for which the cell count in [1] is 619. Besides, the inhibition in [1] is 8.1% (inactive); in assay [2], -44% (inactive); in [4], 7.93% (inactive); in assay [9], 29.5% (inactive). The nuclei count in [2] came out at 123%. The z-score in assay [3] (setting [10]) is 0.319; in [3] (setting [11]), -0.507; in assay [3] (setting [12]) it was 0.317. The fluorescence slope in [5] was -0.562 (inactive); in [7] it was 0.00702 (inactive). For the same compound, the NADPH fluorescence slope in assay [6] was -3.8e-05 (inactive). For the same compound, in assay [8], the compound was called inactive.

As for `CCOC(=O)Cc1[nH]nc2c1C(c1cc(OC)ccc1OC)C(C#N)=C(N)O2` (centres undefined), the cell count in assay [1] was 591. Also, the inhibition is -5.3% (inactive) in assay [1], -13.2% (inactive) in [2], 21% (inactive) in assay [4] and -4.63% (inactive) in assay [9]. This compound displayed a nuclei count in [2] of 140%. Moreover, the z-score in assay [3] (setting [10]) was 1.07; in [3] (setting [11]) it was 1.02; in assay [3] (setting [12]), 0.992. For the same compound, the fluorescence slope was -0.503 (inactive) in [5] and 0.00642 (inactive) in assay [7]. Further, the NADPH fluorescence slope in [6] is -5.8e-05 (inactive). Besides, in [8], the compound was classed as inactive.

As for `COc1cc(N2CCCC2)c(OC)cc1/C=c1/sc2nc3ccccc3n2c1=O`, the cell count in assay [1] stood at 499. In addition, the inhibition in [1] is -8.5% (inactive); in assay [2] it was -137% (inactive); in assay [4], 39.3% (inactive); in [9], 3.75% (inactive). Further, in assay [2], the nuclei count was determined as 155%. The z-score is -1.29 in [3] (setting [10]), 0.0669 in assay [3] (setting [11]) and -0.774 in assay [3] (setting [12]). Also, the fluorescence slope in assay [5] was -0.438 (inactive); in [7], 0.00712 (inactive). Besides, the NADPH fluorescence slope in assay [6] is -3.3e-05 (inactive). The compound was called inactive in assay [8].

On to `Cc1ccc2cc(CNC(C)C)c(=O)[nH]c2c1`, for which the cell count in assay [1] was 529. For the same compound, the inhibition in assay [1] was -8.4% (inactive); in assay [2], 12.9% (inactive); in [4] it was 37.7% (inactive); in assay [9], -6.41% (inactive). This compound also had a nuclei count in assay [2] of 99.8%. Further, the figures for the z-score in assay [3] (setting [10]), in [3] (setting [11]) and in assay [3] (setting [12]) were 2.86, -1.18 and -1.89, respectively. In addition, the values for the fluorescence slope in assay [5] and in assay [7] were -0.49 (inactive) and 0.00672 (inactive), respectively. The NADPH fluorescence slope in [6] is -2.7e-05 (inactive). Also, the compound was classed as inactive in assay [8].

Turning to `CN1CCc2c(c3c(n2C)CCN(C)[C@@H]3c2cccnc2)[C@H]1c1cccnc1`, the cell count in assay [1] turned out to be 406. For the same compound, the inhibition in assay [1] was -15.1% (inactive); in assay [2], -320% (inactive); in [4] it was 15.4% (inactive); in [9], 5.73% (inactive). Further, the nuclei count in [2] amounted to 159%. In addition, the z-score in [3] (setting [10]) is 0.329; in [3] (setting [11]), -0.347; in assay [3] (setting [12]), 0.296. The fluorescence slope in [5] was -0.478 (inactive); in assay [7], 0.00388 (inactive). Moreover, the NADPH fluorescence slope in assay [6] is -5.4e-05 (inactive). The outcome in [8] was “inactive; toxic”.

Turning to `Cc1ccc(-n2ncc3c(N4CCC(C(N)=O)CC4)ncnc32)c(C)c1`, the cell count in assay [1] was 525. Moreover, the inhibition in [1] is -15.6% (inactive); in assay [2], -31.1% (inactive); in assay [4], 7.42% (inactive); in [9], 42.2% (inactive). In [2], this compound registered a nuclei count of 113%. Also, the z-score in assay [3] (setting [10]) is -0.735; in assay [3] (setting [11]), 0.453; in assay [3] (setting [12]), -0.332. The fluorescence slope in assay [5] is -0.391 (inactive); in assay [7], 0.0065 (inactive). Besides, the NADPH fluorescence slope in [6] was -3.9e-05 (inactive). For the same compound, the compound was called inactive in [8].
